Activity calls are given as the source filed them. No cut-off for these calls is given here.
Legend:
[1] = biological target: T1, Prostaglandin G/H synthase 1 (Ovis aries) (UniProt P05979); assay: Inhibition of ovine COX1 assessed as inhibition of 12-HHT formation preincubated at 10 uM for 5 mins before arachidonic acid addition by HPLC analysis
T1 sequence (whole entry): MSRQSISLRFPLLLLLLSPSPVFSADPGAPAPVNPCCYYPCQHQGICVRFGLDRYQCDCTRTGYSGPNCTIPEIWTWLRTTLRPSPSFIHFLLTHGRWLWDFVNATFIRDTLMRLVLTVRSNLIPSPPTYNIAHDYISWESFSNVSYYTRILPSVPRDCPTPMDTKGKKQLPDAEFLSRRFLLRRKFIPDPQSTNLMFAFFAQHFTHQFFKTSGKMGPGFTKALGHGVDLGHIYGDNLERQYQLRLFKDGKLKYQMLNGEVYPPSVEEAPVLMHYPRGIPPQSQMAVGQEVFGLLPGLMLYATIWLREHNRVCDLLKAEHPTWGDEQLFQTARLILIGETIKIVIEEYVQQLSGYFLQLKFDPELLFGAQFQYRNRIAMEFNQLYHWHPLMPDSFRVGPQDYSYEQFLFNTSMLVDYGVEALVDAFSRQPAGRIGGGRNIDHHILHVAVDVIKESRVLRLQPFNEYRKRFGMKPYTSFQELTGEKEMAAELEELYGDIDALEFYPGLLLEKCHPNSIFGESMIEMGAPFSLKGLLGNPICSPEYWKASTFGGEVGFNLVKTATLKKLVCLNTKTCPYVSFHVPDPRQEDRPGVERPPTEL

[2] = biological target: T2, Polyunsaturated fatty acid 5-lipoxygenase (Homo sapiens) (UniProt P09917); assay: Inhibition of 5-lipoxygenase in A23187-stimulated human neutrophils assessed as remaining activity measuring enzyme product formation at 10 uM by RP-HPLC analysis relative to vehicle-treated control
T2 sequence (whole entry): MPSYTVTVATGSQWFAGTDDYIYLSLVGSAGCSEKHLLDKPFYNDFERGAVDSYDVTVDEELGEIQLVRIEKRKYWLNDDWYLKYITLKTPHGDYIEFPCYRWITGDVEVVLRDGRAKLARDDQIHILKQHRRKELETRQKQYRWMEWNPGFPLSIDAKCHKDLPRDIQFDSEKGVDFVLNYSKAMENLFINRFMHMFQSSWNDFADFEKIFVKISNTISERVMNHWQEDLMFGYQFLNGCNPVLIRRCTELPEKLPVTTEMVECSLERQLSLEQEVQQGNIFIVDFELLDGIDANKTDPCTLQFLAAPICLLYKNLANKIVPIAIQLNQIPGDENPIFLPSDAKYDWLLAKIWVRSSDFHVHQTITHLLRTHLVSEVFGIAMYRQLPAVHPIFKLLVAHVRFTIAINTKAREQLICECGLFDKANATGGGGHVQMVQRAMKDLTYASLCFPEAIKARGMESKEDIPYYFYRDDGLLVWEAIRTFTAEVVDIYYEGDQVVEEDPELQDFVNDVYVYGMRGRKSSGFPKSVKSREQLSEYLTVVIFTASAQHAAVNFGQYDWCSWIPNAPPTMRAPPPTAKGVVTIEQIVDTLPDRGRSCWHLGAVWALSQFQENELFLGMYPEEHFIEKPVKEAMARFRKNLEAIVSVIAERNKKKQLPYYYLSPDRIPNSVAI
In short: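 Human neutrophils (whole cells) stimulated with A23187 and 20 μM exogenous arachidonic acid; test compounds at 10 μM. Activity expressed as % remaining versus vehicle control; BWA4C as reference inhibitor; mean with SE, n = 3−5.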

[3] = biological target: T3, Prostaglandin E synthase (Homo sapiens) (UniProt O14684); assay: Inhibition of mPGES-1 in human IL-1beta-stimulated A549 cell microsomes assessed as remaining activity measuring PGE2 formation from PGH2 at 10 uM after 15 mins by RP-HPLC analysis; conditions: Microsome
T3 sequence (whole entry): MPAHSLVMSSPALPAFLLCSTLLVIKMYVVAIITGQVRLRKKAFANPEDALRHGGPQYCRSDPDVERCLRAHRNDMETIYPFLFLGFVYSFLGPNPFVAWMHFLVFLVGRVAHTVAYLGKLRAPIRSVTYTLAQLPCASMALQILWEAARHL
In short: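 Cell-free assay with microsomes from human A549 cells; PGE2 generation from 20 μM PGH2 substrate; compounds tested at 10 μM. Result given as % PGE2 formation remaining versus vehicle control; MK-886 reference; mean with SE, n = 3−5.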

Prostaglandin E synthase = biological target: T4, Prostaglandin E synthase (Homo sapiens, UniProt O14684); assay: Inhibition of mPGES-1 in human IL-1beta-stimulated A549 cell microsomes assessed as inhibition of PGE2 formation from PGH2 after 15 mins by RP-HPLC analysis; parameters: species or system Microsome
T4 sequence (O14684 whole entry): T3 sequence (whole entry)

[4] = biological target: T1, Prostaglandin G/H synthase 1 (Ovis aries); assay: Inhibition of ovine COX1 assessed as inhibition of 12-HHT formation measuring remaining activity preincubated at 10 uM for 5 mins before arachidonic acid addition by HPLC analysis
In short: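 Isolated ovine COX-1 in a cell-free assay, 5 μM arachidonic acid as substrate; compounds at fixed 10 μM. 12-HHT formation expressed as % activity versus vehicle control; mean with SE, n = 3.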

[5] = biological target: T5, Polyunsaturated fatty acid 5-lipoxygenase (Homo sapiens, UniProt P09917); assay: Inhibition of 5-lipoxygenase in A23187-stimulated human neutrophils assessed as inhibition of enzyme product formation by RP-HPLC analysis
T5 sequence (P09917 whole entry): T2 sequence (whole entry)
In short: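 Whole-cell assay in human neutrophils stimulated with A23187 plus 20 μM exogenous arachidonic acid as substrate; BWA4C as reference inhibitor. IC50 calculated for selected compounds; mean with SE, n = 3−5.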

Structure (SMILES)	inhibition [1]	Activity [2] [%]	Activity [3] [%]	IC50 (Prostaglandin E synthase; read-out: IC50) [µM]	Activity [4] [%]	IC50 ([5]; read-out: IC50) [µM]	IC50 [5]	IC50 (Prostaglandin E synthase; a549)
Cc1ccc(S(=O)(=O)NC(=O)C(C)c2ccc(CC(C)C)cc2)cc1 (stereo not drawn)	inactive	67.7	78.6					
O=C(O)Cc1cn(-c2ccccc2)nc1-c1ccc(C#Cc2ccc(Cl)cc2)cc1	inactive			0.16	77.8	3.7		
O=C(O)Cc1cn(-c2ccccc2)nc1-c1ccc(C#Cc2cccc(Cl)c2)cc1	inactive			0.18		3.9		
CC(C)Cc1ccc(C(C)C(=O)O)cc1 (stereo not drawn) [IBUPROFEN]			81.2				Not Active	
Cc1c(CC(=O)O)c2cc(C#Cc3ccccc3)ccc2n1Cc1ccc(Cl)cc1	inactive			2.5		0.9		
Cc1ccc(S(=O)(=O)NC(=O)Cc2c(C)n(Cc3ccc(Cl)cc3)c3ccc(C#Cc4ccccc4)cc23)cc1	inactive			2.8	83.1	1.5		
O=C(O)Cc1cn(-c2ccccc2)nc1-c1ccc(Cl)cc1 [LONAZOLAC CALCIUM]		59.7		45				
Cc1ccc(S(=O)(=O)NC(=O)C(C)c2cccc(C(=O)c3ccccc3)c2)cc1 (stereo not drawn)	inactive	78.9	76.3					
O=C(Cc1cn(-c2ccccc2)nc1-c1ccc(Cl)cc1)NS(=O)(=O)c1ccc(Cl)cc1	inactive			2.3		2.9		
COc1ccc2cc(C(C)C(=O)NS(C)(=O)=O)ccc2c1 (stereo not drawn)	inactive		92.5				Not Active	
COc1ccc2cc([C@H](C)C(=O)O)ccc2c1 [NAPROXEN]							Not Active	Not Active
O=C(O)Cc1cn(-c2ccccc2)nc1-c1ccc(C#Cc2ccccc2)cc1	inactive			0.4		5		
Cc1ccc(S(=O)(=O)NC(=O)Cc2c(C)n(Cc3ccc(Cl)cc3)c3ccc(Br)cc23)cc1	inactive			1.75		1.7		
O=C(Cc1cn(-c2ccccc2)nc1-c1ccc(Cl)cc1)NS(=O)(=O)c1ccccc1	inactive			5.9		6.8		
COc1ccc2c(c1)c(CC(=O)O)c(C)n2C(=O)c1ccc(Cl)cc1 [INDOMETHACIN]				40.6	23.3		Not Active	
COc1ccc2c(c1)c(CC(=O)NS(=O)(=O)c1ccc(C)cc1)c(C)n2C(=O)c1ccc(Cl)cc1	inactive			6.4	89.4	2.9		
CS(=O)(=O)NC(=O)Cc1cn(-c2ccccc2)nc1-c1ccc(Cl)cc1	inactive	72.1	98					
O=C(Cc1cn(-c2ccccc2)nc1-c1ccc(C#Cc2ccccc2)cc1)NS(=O)(=O)c1ccc(Cl)cc1	inactive			0.2		1.6		
Cc1ccc(S(=O)(=O)NC(=O)Cc2cn(-c3ccccc3)nc2-c2ccc(Cl)cc2)cc1	inactive			3.4		2.5		
CCOC(=O)Cc1c(C)n(Cc2ccc(Cl)cc2)c2ccc(C#Cc3ccccc3)cc12	inactive		86.1					
COc1ccc2cc(C(C)C(=O)NS(=O)(=O)c3ccc(C)cc3)ccc2c1 (stereo not drawn)	inactive		72.8				Not Active	
O=C(Cc1cn(-c2ccccc2)nc1-c1ccc(C#Cc2ccc(Cl)cc2)cc1)NS(=O)(=O)c1ccc(Cl)cc1	inactive			0.35	70.1	4.7		
COc1ccc2c(c1)c(C(=O)NCc1ccc(S(C)(=O)=O)cc1)c(C)n2C(=O)c1ccc(Cl)cc1	inactive		68.7					
CC(C)Cc1ccc(C(C)C(=O)NS(C)(=O)=O)cc1 (stereo not drawn)	inactive	91.2	67.9					
Cc1c(CC(=O)NS(=O)(=O)c2ccc(Cl)cc2)c2cc(C#Cc3ccccc3)ccc2n1Cc1ccc(Cl)cc1	inactive			1.8		2		
O=C(Cc1cn(-c2ccccc2)nc1-c1ccc(C#Cc2cccc(Cl)c2)cc1)NS(=O)(=O)c1ccc(Cl)cc1	inactive			0.8		2.3		
CC(C(=O)NS(C)(=O)=O)c1cccc(C(=O)c2ccccc2)c1 (stereo not drawn)	inactive	90.7	78.6					
CC(C(=O)O)c1cccc(C(=O)c2ccccc2)c1 (stereo not drawn) [KETOPROFEN]							Not Active	
COc1ccc2c(c1)c(CC(=O)NS(C)(=O)=O)c(C)n2C(=O)c1ccc(Cl)cc1	inactive	64.9	73.6					
Cc1ccc(S(=O)(=O)NC(=O)Cc2cn(-c3ccccc3)nc2-c2ccc(-c3ccccc3)cc2)cc1	inactive			1.7	99.1	3.5		
